Measured values collected from several papers.
Compare with care: the assays were run in different laboratories.

Structure (SMILES) | technique | sample | logP
O=C(c1cc(Cc2n[nH]c(=O)c3ccccc23)ccc1F)N1CCN(C(=O)C2CC2)CC1 |  |  | 1.55
C=CCN1CC[C@]23c4c5ccc(O)c4O[C@H]2[C@@H](OCCOCCOCCOCCOCCOCCOCCOC)CC[C@@]3(O)[C@H]1C5 |  |  | 1.43
CCCCC1=NC2(CCCC2)C(=O)N1Cc1ccc(-c2ccccc2S(=O)(=O)Nc2noc(C)c2C)c(COCC)c1 |  |  | 4.26
CC1=NN(CNc2c(O)c(S(=O)(=O)O)cc3ccccc23)C(=O)C1=NNn1c(-c2ccccc2)nc2ccccc2c1=O |  |  | 5.01
CC(=O)N1N=C(c2cccc(O)c2)CC1c1ccc(Cl)cc1 (stereo not shown) | potentiometric |  | 2.98
N#Cc1[nH]nnc1-c1csc(-c2ccc(Cl)cc2)n1 | potentiometric |  | 4.5
CC1=NN(CNc2ccc(C(=O)O)cc2)C(=O)C1=NNn1c(-c2ccccc2)nc2ccccc2c1=O |  |  | 4.15
C=C[C@H]1C[N@]2CC[C@H]1C[C@@H]2C(O)c1ccnc2ccc(OC)cc12 (stereo partly shown) |  | water | 3.17
Cc1cc(Cl)cc(S(C)(=O)=O)c1NC(=O)c1cc(Br)nn1-c1ncccc1Cl | potentiometric |  | 4.34
N#Cc1[nH]nnc1-c1cccc(OCc2cc(C(F)(F)F)ccc2C(F)(F)F)c1 | potentiometric |  | 5.5
CCc1nc(N)nc(N)c1-c1ccc(Cl)cc1 |  |  | 3.14
O=C(O)CCCNC(=O)c1ccc(O)c2ncccc12 |  |  | 0.71
CC1=NN(CNc2ccc(O)cc2)C(=O)C1=NNn1c(-c2ccccc2)nc2ccccc2c1=O |  |  | 4.19
Nc1nc(-c2ccccc2)nc2[nH]nc(Nc3ccc(C(F)(F)F)cc3)c12 |  |  | 2.85
O=C1NN=C(N=Cc2ccccc2)C1=NNn1c(-c2ccccc2)nc2ccccc2c1=O |  |  | 3.39
CC(C)N1CCN(Cc2cnc(-c3cc(-c4cccc5[nH]ccc45)cc4[nH]ncc34)o2)CC1 |  |  | 4.01
